ChEMBL document CHEMBL4138082 (Eur J Med Chem, 2017)
Calls of active or inactive are those of the source. The rule behind the calls is not given here.

What was measured:
HepG2 [1] = assay: Cell cycle arrest in human HepG2 cells assessed as G1 phase accumulation at 0.0625 uM after 48 hrs by propidium iodide staining based flow cytometry (reference value: 32.74%); assay type: functional
In short: (§1)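 HepG-2 cells were plated and grown 24 h at 37 °C, then treated 48 h at 0, 0.0625, 0.125 or 0.25 µM, with 0.1% DMSO as control. Cells were fixed overnight in 70% ethanol at 4 °C, treated with RNase A and stained with propidium iodide. DNA content was measured by flow cytometry to give cell-cycle phase distribution.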

HT-29 = assay: Antiproliferative activity against human HT-29 cells after 72 hrs by MTT assay; assay type: functional, cell-based; settings: HT-29, 72 h
In short: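 MTT assay. Cells were seeded and grown 24 h at 37 °C in 5% CO2, then exposed to compound or left untreated for 72 h. MTT (5 mg/mL stock) was added for 4 h and the formazan dissolved in DMSO. OD was read at 570 nm. IC50 is the concentration giving 50% growth inhibition, reported as mean ± SD of three independent experiments. Vehicle reference was 0.1% DMSO.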

HepG2 [2] = assay: Cell cycle arrest in human HepG2 cells assessed as S phase accumulation at 0.0625 uM after 48 hrs by propidium iodide staining based flow cytometry (reference value: 43.88%); assay type: functional; in short: as §1
HepG2 [3] = assay: Cell cycle arrest in human HepG2 cells assessed as G2 phase accumulation at 0.0625 uM after 48 hrs by propidium iodide staining based flow cytometry (reference value: 23.38%); assay type: functional; in short: as §1
HepG2 [4] = assay: Cell cycle arrest in human HepG2 cells assessed as S phase accumulation at 0.125 uM after 48 hrs by propidium iodide staining based flow cytometry (reference value: 43.88%); assay type: functional; in short: as §1
HepG2 [5] = assay: Cell cycle arrest in human HepG2 cells assessed as G1 phase accumulation at 0.25 uM after 48 hrs by propidium iodide staining based flow cytometry (reference value: 32.74%); assay type: functional; in short: as §1
HepG2 [6] = assay: Cell cycle arrest in human HepG2 cells assessed as G2 phase accumulation at 0.25 uM after 48 hrs by propidium iodide staining based flow cytometry (reference value: 23.38%); assay type: functional; in short: as §1
HepG2 [7] = assay: Cell cycle arrest in human HepG2 cells assessed as G1 phase accumulation at 0.125 uM after 48 hrs in presence of hemoglobin by propidium iodide staining based flow cytometry (reference value: 52.93%); assay type: functional
HepG2 [8] = assay: Cell cycle arrest in human HepG2 cells assessed as S phase accumulation at 0.125 uM after 48 hrs in presence of hemoglobin by propidium iodide staining based flow cytometry (reference value: 36.40%); assay type: functional
HepG2 [9] = assay: Cell cycle arrest in human HepG2 cells assessed as G1 phase accumulation at 0.25 uM after 48 hrs in presence of hemoglobin by propidium iodide staining based flow cytometry (reference value: 52.93%); assay type: functional
HepG2 [10] = assay: Cell cycle arrest in human HepG2 cells assessed as S phase accumulation at 0.25 uM after 48 hrs in presence of hemoglobin by propidium iodide staining based flow cytometry (reference value: 36.40%); assay type: functional
HepG2 [11] = assay: Induction of apoptosis in human HepG2 cells assessed as chromatin condensation at 0.0625 to 0.25 uM measured after 48 hrs by Hoechst 33258 staining based fluorescent microscopic analysis; assay type: functional, cell-based
In short: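 After 48 h exposure to 0.0625, 0.125 or 0.25 µM, or to 0.1% DMSO vehicle, HepG-2 cells were stained with Hoechst 33258. Nuclear morphology, including chromatin condensation and fragmentation, was inspected by fluorescence microscopy.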

HepG2 [12] = assay: Induction of apoptosis in human HepG2 cells assessed as late apoptotic cells at 0.0625 uM after 48 hrs by […] based flow cytometry (reference value: 3.36%); assay type: functional
HepG2 [13] = assay: Induction of apoptosis in human HepG2 cells assessed as viable cells at 0.0625 uM after 48 hrs by Annexin V-APC/7-AAD staining based flow cytometry (reference value: 91.07%); assay type: functional; settings: HepG2, 48 h, read-out: Activity
HepG2 [14] = assay: Induction of apoptosis in human HepG2 cells assessed as early apoptotic cells at 0.125 uM after 48 hrs by […] based flow cytometry (reference value: 3.18%); assay type: functional
HepG2 [15] = assay: Induction of apoptosis in human HepG2 cells assessed as late apoptotic cells at 0.125 uM after 48 hrs by […] (reference value: 3.36%); assay type: functional
HepG2 [16] = assay: Induction of apoptosis in human HepG2 cells assessed as early apoptotic cells at 0.25 uM after 48 hrs by […] based flow cytometry (reference value: 3.18%); assay type: functional
HepG2 [17] = assay: Induction of apoptosis in human HepG2 cells assessed as necrotic cells at 0.25 uM after 48 hrs by Annexin V-APC/7-AAD staining based flow cytometry (reference value: 2.40%); assay type: functional
HepG2 [18] = assay: Induction of apoptosis in human HepG2 cells assessed as early apoptotic cells at 0.0625 uM after 48 hrs in presence of hemoglobin by Annexin V-APC/7-AAD staining based flow cytometry (reference value: 3.18%); assay type: functional
HepG2 [19] = assay: Induction of apoptosis in human HepG2 cells assessed as late apoptotic cells at 0.0625 uM after 48 hrs in presence of hemoglobin by Annexin V-APC/7-AAD staining based flow cytometry (reference value: 3.36%); assay type: functional
HepG2 [20] = assay: Induction of apoptosis in human HepG2 cells assessed as early apoptotic cells at 0.125 uM after 48 hrs in presence of hemoglobin by Annexin V-APC/7-AAD staining based flow cytometry (reference value: 3.18%); assay type: functional
HepG2 [21] = assay: Induction of apoptosis in human HepG2 cells after 48 hrs by […]; assay type: functional, cell-based
HepG2 [22] = assay: Induction of mitochondrial membrane potential loss in human HepG2 cells measured after 48 hrs by JC-1 staining based flow cytometry; assay type: functional, cell-based
In short: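 After 48 h exposure to 0.0625, 0.125 or 0.25 mM (so in the source) or vehicle, HepG-2 cells washed in PBS and stained with JC-1 in the dark. Flow cytometry scored cells with healthy (red aggregate) versus collapsed (green monomer) mitochondrial membrane potential.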

HepG2 [23] = assay: Downregulation of HO-1 expression in human HepG2 cells after 24 hrs by protein array assay; assay type: functional, cell-based
In short: (§2)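 Lysates from HepG-2 cells treated 24 h were incubated overnight at 4 °C on a membrane array of 35 apoptosis-related proteins. A biotinylated detection antibody cocktail was then applied for 1 h at room temperature. Relative expression was read from chemiluminescent spots by densitometry.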

HepG2 [24] = assay: Downregulation of HO-2 expression in human HepG2 cells after 24 hrs by protein array assay; assay type: functional, cell-based; in short: as §2
HepG2 [25] = assay: Downregulation of survivin expression in human HepG2 cells after 24 hrs by protein array assay; assay type: functional, cell-based; in short: as §2
HepG2 [26] = assay: Upregulation of total Cyt c level in human HepG2 cells up to 0.25 uM after 48 hrs by Western blot method; assay type: functional, cell-based
HepG2 [27] = assay: Downregulation of Bcl-xl level in human HepG2 cells up to 0.25 uM after 48 hrs by Western blot method; assay type: functional, cell-based
In short: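 HepG-2 cells were exposed 48 h to 0, 0.0625, 0.125 or 0.25 µM and lysed on ice for 20 min. Equal protein loads were run on 12% SDS-PAGE and transferred to PVDF. Membranes were probed overnight at 4 °C with primary antibodies, then with HRP-conjugated secondaries, and detected by ECL chemiluminescence.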

With C[C@H]1CCC/C=C/[C@@H]2C[C@H](OC(=O)CCCC(=O)OCCOc3no[n+]([O-])c3S(=O)(=O)c3ccccc3)C[C@H]2[C@H](OC(=O)CCCC(=O)OCCOc2no[n+]([O-])c2S(=O)(=O)c2ccccc2)/C=C/C(=O)O1 the Activity (HepG2 [1]) was 32.84%, the IC50 (HT-29) was 160 nM and the Activity (HepG2 [2]) was 48.2%. It also gave an Activity (HepG2 [3]) of 18.96%, an Activity (HepG2 [4]) of 51.22% and an Activity (HepG2 [5]) of 25.17%. The Activity (HepG2 [6]) was 2.67%, the Activity (HepG2 [7]) was 63.24% and the Activity (HepG2 [8]) was 30.54%. For the same compound, the Activity (HepG2 [9]) was 72.34%, the Activity (HepG2 [10]) was 22.37% and the Activity (HepG2 [11]) was “Active”. For the same compound, the Activity (HepG2 [12]) was 11.76%, the viability at 0.0625 µM (HepG2 [13]) was 82.1% and the Activity (HepG2 [14]) was 13.23%. The Activity (HepG2 [15]) was 21.42%, the Activity (HepG2 [16]) was 15.03% and the Activity (HepG2 [17]) was 5.47%. For the same compound, the Activity (HepG2 [18]) was 3.25%, the Activity (HepG2 [19]) was 6.68% and the Activity (HepG2 [20]) was 3.49%. For the same compound, the Activity (HepG2 [21]) was “Dose-dependent effect”, the Activity (HepG2 [22]) was “Dose-dependent effect” and the Activity (HepG2 [23]) was “Active”. The Activity (HepG2 [24]) was “Active”, the Activity (HepG2 [25]) was “Active” and the Activity (HepG2 [26]) was “Active”. For the same compound, the Activity (HepG2 [27]) was “Active”.
